pIC50: −log10 of the molar value. Calls of active or inactive are those of the source. The rule behind the calls is not given here.
Legend:
[1] = system: Nucleic Acid; experiment: Binding affinity to hairpin duplex F10T DNA assessed as change in melting temperature at 2.0 uM by FRET assay
[2] = Inhibition of telomerase from human MCF7 cellular extract by cell free TRAP assay
Method in brief: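 TRAP assay. Compounds at various concentrations were added to a telomerase reaction mixture containing extract from cracked MCF-7 breast carcinoma cells, and IC50 values were derived.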

[3] = system: Nucleic Acid; experiment: Binding affinity to human telomeric G-quadruplex F21T DNA assessed as change in melting temperature at 2.0 uM by FRET assay; assay type: nucleic-acid assay
[4] = system: Nucleic Acid; experiment: Inhibition of G-quadruplex HTG21 oligomer hybridization by PCR stop assay; assay type: nucleic-acid assay
Method in brief: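 HTG21 was amplified by PCR in the presence of compound, and products were separated on gel. IC50 is the concentration that inhibits amplification by 50%.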

[5] = system: Nucleic Acid; experiment: Induction of G-quadruplex structure formation in HTG21 oligomer assessed as formation of antiparallel quadruplex structure by CD spectroscopy; assay type: nucleic-acid assay

Row | SMILES | ΔTm [1] [°C] | pIC50 [2] | ΔTm [3] [°C] | pIC50 [4] | Activity [5]
1 | COc1ccc2cc3[n+](cc2c1OCCC[n+]1cccc(C)c1)CCc1cc2c(cc1-3)OCO2 | 0.5 | 4.85 | 21 | 5.22 | 
2 | COc1ccc2cc3[n+](cc2c1OCCC[n+]1cccc(F)c1)CCc1cc2c(cc1-3)OCO2 | 0 | 4.80 | 20 | 5.22 | 
3 | COc1ccc2cc3[n+](cc2c1OCCCOc1ccncc1)CCc1cc2c(cc1-3)OCO2 | 0 | 4.55 | 10 | 4.92 | 
4 | COc1ccc2cc3[n+](cc2c1OCCC[n+]1ccc(N(C)C)cc1)CCc1cc2c(cc1-3)OCO2 | 0 | 4.85 | 25 | 5.40 | Active
5 | COc1ccc2cc3[n+](cc2c1OCCCn1cc[n+](C)c1)CCc1cc2c(cc1-3)OCO2 | 0 | 4.80 | 17 | 5.10 | 
6 | COc1ccc2cc3[n+](cc2c1OCCCN1CCCCC1)CCc1cc2c(cc1-3)OCO2 |  | 4.80 |  | 5.15 | 
7 | COc1ccc2cc3[n+](cc2c1OC)CCc1cc2c(cc1-3)OCO2 | 1 |  | 4 |  | 
8 | COc1ccc2cc3[n+](cc2c1OCCCCCC[n+]1ccccc1)CCc1cc2c(cc1-3)OCO2 | 0 | 4.82 | 20 | 5.40 | 
9 | COc1ccc2cc3[n+](cc2c1OCCCn1ccc(N)nc1=O)CCc1cc2c(cc1-3)OCO2 | 0 | 4.66 | 13 | 4.85 | 
10 | COc1ccc2cc3[n+](cc2c1OCCCCC[n+]1ccccc1)CCc1cc2c(cc1-3)OCO2 | 0.5 | 4.82 | 21 | 5.15 | 
11 | COc1ccc2cc3[n+](cc2c1OCCC[n+]1cccc2ccccc21)CCc1cc2c(cc1-3)OCO2 | 0 | 4.82 | 20 | 5.10 | 
12 | COc1ccc2cc3[n+](cc2c1OCCC[n+]1ccccc1)CCc1cc2c(cc1-3)OCO2 | 0.5 | 4.77 | 18 | 5.10 | 

— ChEMBL document CHEMBL1137001, “Synthesis and evaluation of 9-O-substituted berberine derivatives containing aza-aromatic terminal group as highly selective telomeric G-quadruplex stabilizing ligands” (Bioorg Med Chem Lett, 2009)
